This is a sample that favours compounds with a hit; in the whole collection about 2.7% have one here.
ASAP1 GAP inh: blocks human ASAP1-stimulated Arf1 GTP hydrolysis; GDP FP detection; inhibition, % at 16.5 µM; 360,000 tested, 0.19% active; Q9ULH1; in the data active = inhibition above about 25%;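 also: 0% = vehicle with enzyme and substrate and 100% = no enzyme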
Target sequence (Q9ULH1 325-724 limits assumed): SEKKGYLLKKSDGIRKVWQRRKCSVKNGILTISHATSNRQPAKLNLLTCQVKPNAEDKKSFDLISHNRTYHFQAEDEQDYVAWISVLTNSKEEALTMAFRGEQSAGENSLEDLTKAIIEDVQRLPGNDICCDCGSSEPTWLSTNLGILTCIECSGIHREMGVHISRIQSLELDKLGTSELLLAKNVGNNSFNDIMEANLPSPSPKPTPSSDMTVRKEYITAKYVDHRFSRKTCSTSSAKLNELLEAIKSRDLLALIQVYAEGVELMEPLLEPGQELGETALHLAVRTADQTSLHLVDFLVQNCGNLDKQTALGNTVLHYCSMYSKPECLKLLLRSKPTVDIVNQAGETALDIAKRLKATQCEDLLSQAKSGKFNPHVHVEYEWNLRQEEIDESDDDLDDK
pPAFAH FP inh: pPAFAH (human) enzyme inhibition. recombinant pPAFAH, FP-rhodamine probe fluorescence polarization. inhibition, % at 3.39 µM. 330,000 tested, 1.5% active. AID 463082;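 active = inhibition above the mean inhibition across the screen plus 3 SD, cut at about 25% in these data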;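 also: inhibitors block binding of the rhodamine activity-based probe so polarization drops; 0% = enzyme with DMSO and 100% = wells lacking pPAFAH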
PAFAH1B3 inh: inhibitors of human PAFAH1B3; Q15102; recombinant PAFAH1B3, FP-rhodamine probe, fluorescence polarization; inhibition, % at 3.39 µM; 340,000 tested, 0.28% active; AID 492972;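 active = inhibition above the screen-wide average of all tested compounds plus 3 SD, cut at about 25% in these data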;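 also: 0% = enzyme with DMSO only and 100% = wells lacking PAFAH1B3 protein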
PAFAH2 FP inh: inhibitors of human PAFAH2 | Q99487 | recombinant PAFAH2, FP-rhodamine activity probe, fluorescence polarization | inhibition, % at 3.39 µM | 340,000 tested, 0.99% active | AID 492956;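 active = inhibition above the mean over all tested compounds plus 3 SD, cut at about 30% in these data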;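 also: inhibitors block probe labeling of enzyme so polarization drops; 0% = enzyme with DMSO and 100% = wells lacking PAFAH2 protein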
ARFGAP1 inhibitor: rat ARFGAP1 inhibition. Q62848. Arfgap1-stimulated ARF1 GTP hydrolysis, GDP FP detection. inhibition, % at 16.5 µM. 360,000 tested, 0.26% active. AID 651572;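 active = inhibition above a per-plate limit, mean inhibition of low control wells plus 3 SD, cut at about 25% in these data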;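 also: 0% = DMSO wells with enzyme and 100% = wells lacking Arfgap1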
Target sequence (Q62848 1-136 limits assumed): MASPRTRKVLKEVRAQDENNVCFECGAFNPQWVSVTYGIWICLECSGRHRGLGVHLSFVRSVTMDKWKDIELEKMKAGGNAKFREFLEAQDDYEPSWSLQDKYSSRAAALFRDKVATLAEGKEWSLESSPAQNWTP
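Assay system: purified rat His6-Arfgap1 residues 1-136 (GAP domain); Reagent: human Δ17 ARF1 bound to GTP; Dosing: 16.5 µM single point, 1.26% DMSO; Times: GTP hydrolysis reaction 2 h at 25 °C; Signal: FP, GDP Alexa 633 tracer displaced from anti-GDP antibody, 620/688 nm; Measure: % inhibition from polarization.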
PAFAH1B2 inh: PAFAH1B2 (human) inhibition. 340,000 tested, 1.2% active. inhibition, % at 3.39 µM. recombinant PAFAH1B2, FP-rhodamine activity probe, fluorescence polarization. P68402;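 active = inhibition above the mean of all tested compounds plus 3 SD, cut at about 24% in these data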;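 also: 0% = enzyme with DMSO and 100% = wells lacking PAFAH1B2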
* = called active by the depositor; / = no result given.

SMILES	ASAP1 GAP inh	pPAFAH FP inh	PAFAH1B3 inh	PAFAH2 FP inh	ARFGAP1 inhibitor	PAFAH1B2 inh
Brc1ccc(CSc2nnc3ccccn23)cc1	11	0	2	2	6	30*
CC(C)(C)c1ccc(C(=O)N2CCNCC2)cc1	3	27*	6	-3	-7	1
Cc1cc(C)c(NC(=O)COC(=O)C2CCC2)c(Cl)c1	-2	3	-1	5	-13	-6
CCCOc1cc(N)ccc1C(=O)OCCN(CC)CC	0	1	-3	-13	2	2
O/N=C/c1ccccc1Oc1ccc(Cl)cc1	-9	0	5	-8	15	5
CCCN1CCCCC(NC(C)=O)C1=O (stereo not given)	-8	/	/	/	11	/
COC(=O)c1ccccc1NCc1cc(=O)oc2cc(O)c(O)cc12	-10	82*	17	31*	10	44*
CCn1c(SCC(=O)c2c(N)n(C3CC3)c(=O)[nH]c2=O)nc2cc(S(N)(=O)=O)ccc21	-14	0	0	1	-3	-1
Cc1cccc(-n2c(-c3ccncc3)n[nH]c2=S)c1C	6	30*	8	-5	2	4
C[C@@H]1ON(C)[C@H]2C[C@H]3c4[nH]c5c(-c6ccc(C(F)(F)F)cc6)cccc5c4CCN3C(=O)[C@@H]12	7	/	/	/	13	/
C[C@@H]1COc2cc(NCCCN3CCOCC3)ccc2S(=O)(=O)N1	4	/	/	/	1	/
CN1OC[C@@H]2CN(C(=S)Nc3cc(C(F)(F)F)cc(C(F)(F)F)c3)[C@H](c3ccccc3Br)C[C@@H]21	12	/	/	/	10	/
CCCCCCSc1nnc2[nH]c(=O)cc(N)n12	4	1	4	2	-5	26*
COc1ccccc1NC(=O)c1cc2c(CO)cnc(C)c2oc1=Nc1ccc(OC)c(OC)c1	7	25*	12	-4	10	0
Cc1ccc(C(=O)c2ccccc2C(=O)OCC(=O)N2CCCC2)cc1	-3	-7	4	1	-2	1
CCCNC(=O)c1ccc2c(=O)c(O)c(-c3ccsc3)[nH]c2c1	/	15	38*	-16	/	27*
COc1cccc(C(=O)N[C@H](C(=O)N2CCC[C@H]2C(=O)NCc2ccccc2)C(C)C)c1	1	/	/	/	7	/
CCOc1ccc(C=NNc2ccc(S(=O)(=O)Nc3ccccc3C(=O)O)cc2[N+](=O)[O-])cc1OC	/	25*	13	29	/	11
N#CC1=C(S)N(c2ccccc2)C(c2ccc(-c3ccc(Cl)c(Cl)c3)o2)NC1=O (stereo not given)	-16	34*	-4	-1	-2	-2
CCOC(=O)Cn1c(=O)oc2cc(S(=O)(=O)NCCc3ccc(C)cc3)ccc21	-14	29*	7	-8	-5	4
CN(Cc1ccccc1)C(=O)CSc1cc(=O)n(C)c2ccccc12	12	29*	3	7	4	-3
CCNC(=S)NNC(=O)c1cc(-c2ccc(OCC)cc2)nc2ccccc12	-5	27*	1	-3	5	4
CN(C)C(=O)c1cccc(-c2cccc(-c3nc(C(=O)NCc4ccccc4)cc4c3[C@@H](CCO)N(S(=O)C(C)(C)C)C4)c2)c1 (stereo not given in full)	-5	/	/	/	2	/
C#CCOCCOCCOCCNc1nc(N2CCN(C(=O)[C@H](Cc3cc4ccccc4[nH]3)n3cc([C@@H](N)CC(C)C)nn3)CC2)nc(N2CCN(C(=O)[C@H](Cc3cc4ccccc4[nH]3)n3cc([C@@H](N)CC(C)C)nn3)CC2)n1	/	12	1	-1	/	0
COC(=O)[C@]12C[C@H](CC(=O)NCC34CC5CC(CC(C5)C3)C4)C(=O)N(Cc3ccc4c(c3)OCO4)C1=C[C@H](C(C)(C)C)O[C@@H]2C	9	/	/	/	-3	/
SMILES	ASAP1 GAP inh	pPAFAH FP inh	PAFAH1B3 inh	PAFAH2 FP inh	ARFGAP1 inhibitor	PAFAH1B2 inh
CCCC(=O)NC(c1ccc2c(c1)OCO2)c1cc(Cl)c2cccnc2c1O (stereo not given)	/	32*	7	0	/	2
O=C(O)C(c1ccccc1)N1C(=O)/C(=C\c2ccc(O)c(O)c2)SC1=S (stereo not given)	-4	30*	0	-11	-34	-80
N#Cc1c(-c2ccccc2)nc(SCc2ccc(Cl)cc2)[nH]c1=O	-8	8	-1	-10	-8	35*
O=c1nccc(SCc2ccc(Cl)cc2Cl)[nH]1	13	5	7	2	-6	13
CC1(CCC(=O)N2CCCC(Nc3ccc(F)cc3)C2)CC1 (stereo not given)	7	-4	8	2	2	29*
COC[C@@H](O)[C@H]1OCc2cc(OC)ccc2[C@@H]1/C=C/c1ccccc1	0	/	/	/	2	/
CCOC(=O)C1CCN(C(=O)CCN2C(=O)C3C4C=CC(C4)C3C2=O)CC1 (stereo not given)	3	29*	-3	5	7	-2
O=S(=O)(Nc1ccccc1)c1ccc(S(=O)(=O)N2CCCC2)cc1	2	27*	1	-1	-13	6
O=c1ccc2cccc([N+](=O)[O-])c2[nH]1	-1	/	/	/	4	/
C=CCn1c(SC2CCOC2=O)nc2sc(CC)cc2c1=O (stereo not given)	-1	27*	4	10	12	-4
CCOC(=O)N1CCN(S(=O)(=O)c2ccc(Cl)cc2)CC1	0	12	10	2	7	6
COc1cccc(-c2coc3c(C)c4oc(=O)c(CCC(=O)O)c(C)c4cc23)c1	-9	25*	1	10	-8	6
CC1(Oc2cccnc2Cl)CCN(Cc2ccc(OC(F)(F)F)cc2)C1 (stereo not given)	-11	/	/	/	-6	/
O=C(c1ccc(S(=O)(=O)Nc2ccccc2)cc1)N1CCCC(C(F)(F)F)C1 (stereo not given)	-6	28*	-2	3	-4	1
CCOc1ncccc1C(=O)OCC(=O)Nc1ccc(C(C)C)cc1	1	30*	6	51*	2	-2
COC(=O)[C@]12C[C@H](CC(=O)NCCCCc3ccccc3)C(=O)N(CCC3=CCCCC3)C1=C[C@H](C(C)(C)C)O[C@@H]2C	5	/	/	/	-1	/
COc1ccc(-c2coc3c(C)c4oc(=O)c(CC(=O)O)c(C)c4cc23)cc1	10	/	5	4	-2	7
CCC(C)(C)C1CCC2(CC1)NC(=O)N(CC(=O)NCCc1ccc(OC)c(OC)c1)C2=O (stereo not given)	-17	1	-1	1	10	25*
NS(=O)(=O)c1ccc(Nc2nc3ccccc3nc2NS(=O)(=O)c2cccc([N+](=O)[O-])c2)cc1	13	31*	17	4	13	13
CC(Oc1ccc(Br)cc1)C(=O)Nc1nnc(C2CC2)s1 (stereo not given)	7	3	3	2	-2	26*
CN(C)c1cccc(/C=C(\C#N)c2ccccc2)c1	13	34*	8	-5	-3	6
CCC(=O)Nc1cccc(C(=O)OCC(=O)c2ccccc2Cl)c1	3	3	5	41*	6	-1
Cc1ccc(CCNC(=O)C2CCCN(S(=O)(=O)c3c(C)noc3/C=C/N(C)C)C2)cc1 (stereo not given)	-13	11	3	7	-7	36*
CS(=O)(=O)N1CC(C(=O)O)Oc2ccc(CC(=O)O)cc21 (stereo not given)	-7	0	3	1	-8	1
O=C(CNS(=O)(=O)c1ccc(Br)s1)NCCc1ccc(Cl)cc1	-4	0	1	-1	8	29*

High-throughput results: PubChem, The Scripps Research Institute Molecular Screening Center
